Activity calls are given as the source filed them. The rule behind the calls is not given here.
Assays:
Albumin [1] = biological target: T1, Albumin (Mus musculus, UniProt P07724); experiment: Binding affinity to mouse serum albumin at 10 to 20 uCi/mL after 60 mins by size-exclusion HPLC analysis; format: ADME; conditions: isolated protein, 1 h
In short: (§1)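 Radioiodinated compound incubated 60 min with human, rabbit or mouse serum, or with purified human SHBG. Aliquots analysed on a TSK3000 size-exclusion column: 0.1 M potassium phosphate/0.1 M Na2SO4 (1:1, pH 6.8) for 20 min, then 0–40% CH3CN over 20 min, held 30 min, 0.7 mL/min. Protein-bound versus free radioactivity read from the peaks.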

Albumin [2] = biological target: Albumin (Homo sapiens, UniProt P02768); experiment: Binding affinity to human serum albumin at 10 to 20 uCi/mL after 60 mins by size-exclusion HPLC analysis; format: ADME; conditions: isolated protein, 1 h; in short: as §1
Chain of Albumin (Homo sapiens, UniProt P02768) (P02768 whole entry): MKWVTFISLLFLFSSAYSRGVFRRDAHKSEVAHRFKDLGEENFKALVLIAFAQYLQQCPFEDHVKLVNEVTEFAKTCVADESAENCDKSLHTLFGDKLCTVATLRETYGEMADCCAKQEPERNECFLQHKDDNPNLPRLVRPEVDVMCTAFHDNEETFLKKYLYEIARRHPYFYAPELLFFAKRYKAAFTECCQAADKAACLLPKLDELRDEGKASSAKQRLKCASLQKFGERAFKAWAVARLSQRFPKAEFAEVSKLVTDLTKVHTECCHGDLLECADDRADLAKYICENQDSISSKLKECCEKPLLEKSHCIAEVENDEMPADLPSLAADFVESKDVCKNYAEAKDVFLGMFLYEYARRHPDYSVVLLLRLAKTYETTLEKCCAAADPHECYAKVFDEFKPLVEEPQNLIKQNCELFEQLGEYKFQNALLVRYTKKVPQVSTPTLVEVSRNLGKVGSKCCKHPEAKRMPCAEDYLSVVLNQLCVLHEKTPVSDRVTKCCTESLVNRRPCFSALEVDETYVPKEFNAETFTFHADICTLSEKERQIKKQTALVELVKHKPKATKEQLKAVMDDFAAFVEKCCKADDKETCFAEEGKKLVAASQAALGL

Albumin [3] = biological target: Albumin (Oryctolagus cuniculus, UniProt P49065); experiment: Binding affinity to rabbit serum albumin at 10 to 20 uCi/mL after 60 mins by size-exclusion HPLC analysis; format: ADME; conditions: isolated protein, 1 h; in short: as §1
Chain of Albumin (Oryctolagus cuniculus, UniProt P49065) (P49065 whole entry): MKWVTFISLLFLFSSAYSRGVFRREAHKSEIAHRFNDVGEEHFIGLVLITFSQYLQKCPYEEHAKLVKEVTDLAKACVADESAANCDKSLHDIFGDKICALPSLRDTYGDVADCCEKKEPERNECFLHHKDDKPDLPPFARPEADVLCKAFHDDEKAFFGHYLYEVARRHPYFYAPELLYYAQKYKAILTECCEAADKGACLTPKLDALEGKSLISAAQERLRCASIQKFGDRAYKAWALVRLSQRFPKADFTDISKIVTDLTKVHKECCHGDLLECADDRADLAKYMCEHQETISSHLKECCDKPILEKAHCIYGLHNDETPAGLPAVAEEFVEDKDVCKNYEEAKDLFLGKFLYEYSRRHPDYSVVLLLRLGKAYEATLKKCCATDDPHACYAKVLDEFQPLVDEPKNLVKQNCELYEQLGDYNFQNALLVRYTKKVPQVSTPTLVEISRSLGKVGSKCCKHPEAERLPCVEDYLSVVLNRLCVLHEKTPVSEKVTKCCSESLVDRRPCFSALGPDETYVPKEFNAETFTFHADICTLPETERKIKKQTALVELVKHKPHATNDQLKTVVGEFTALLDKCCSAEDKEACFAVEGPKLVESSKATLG

[4] = Stability in mouse serum assessed as intact compound remaining at 10 to 20 uCi/mL after 60 mins by size-exclusion HPLC analysis; format: ADME, cell-free; conditions: read-out: Stability; in short: as §1
[5] = Stability in rabbit serum assessed as intact compound remaining at 10 to 20 uCi/mL after 60 mins by size-exclusion HPLC analysis; format: ADME, cell-free, Oryctolagus cuniculus; conditions: read-out: Stability; in short: as §1
[6] = Stability in human serum assessed as intact compound remaining at 10 to 20 uCi/mL after 60 mins by size-exclusion HPLC analysis; format: ADME, cell-free; conditions: read-out: Stability; in short: as §1
[7] = biological target: T2, Sex hormone-binding globulin (Homo sapiens, UniProt P04278); experiment: Binding affinity to human sex hormone binding globulin at 10 to 20 uCi up to 6 hrs by size-exclusion HPLC analysis; format: ADME
T2 sequence (P04278 whole entry): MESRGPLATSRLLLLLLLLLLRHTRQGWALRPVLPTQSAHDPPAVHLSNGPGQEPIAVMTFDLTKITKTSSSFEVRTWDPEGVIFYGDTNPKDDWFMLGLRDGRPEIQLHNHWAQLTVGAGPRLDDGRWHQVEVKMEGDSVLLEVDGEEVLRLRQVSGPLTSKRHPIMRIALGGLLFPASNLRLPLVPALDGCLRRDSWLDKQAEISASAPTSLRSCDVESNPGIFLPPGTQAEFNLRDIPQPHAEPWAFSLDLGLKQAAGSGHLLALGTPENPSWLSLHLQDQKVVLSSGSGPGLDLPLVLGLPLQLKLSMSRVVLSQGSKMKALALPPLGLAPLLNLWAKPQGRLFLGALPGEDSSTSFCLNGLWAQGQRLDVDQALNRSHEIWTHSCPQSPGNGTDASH

[8] = biological target: T2, Sex hormone-binding globulin; experiment: Binding affinity to human sex hormone binding globulin at 10 to 20 uCi up to 6 hrs by reversed phase HPLC analysis; format: ADME
Albumin [9] = biological target: T1, Albumin; experiment: Binding affinity to mouse serum albumin at 10 to 20 uCi/mL after 60 mins by reversed phase HPLC analysis; format: ADME; conditions: isolated protein, 1 h
[10] = Stability in mouse serum assessed as intact compound remaining at 10 to 20 uCi/mL after 60 mins by reversed phase HPLC analysis; format: ADME, cell-free; conditions: read-out: Stability
In short: (§2)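 After 60 min incubation in human, rabbit or mouse serum, incubation mixtures were extracted. Extracts were run on C18 reverse-phase HPLC with H2O/CH3CN, both with 0.07% TFA: 100% aqueous for 10 min, then 0–95% CH3CN over 30 min, held 20 min. Intact radioactive compound was distinguished from degradation product against nonradioactive reference standards.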

[11] = Stability in rabbit serum assessed as intact compound remaining at 10 to 20 uCi/mL after 60 mins by reversed phase HPLC analysis; format: ADME, cell-free, Oryctolagus cuniculus; conditions: read-out: Stability; in short: as §2
[12] = Stability in human serum assessed as intact compound remaining at 10 to 20 uCi/mL after 60 mins by reversed phase HPLC analysis; format: ADME, cell-free; conditions: read-out: Stability; in short: as §2
[13] = Stability in human OVCAR-3 cells expressing androgen receptor assessed as half life at 0.01 to 5 uCi/mL by silica gel instant thin layer chromatography; format: ADME, cell-based
[14] = Stability in human OVCAR-3 cells expressing androgen receptor assessed as assessed as compound degradation at 0.01 to 5 uCi/mL up to 24 hrs by silica gel instant thin layer chromatography; format: ADME, cell-based; conditions: read-out: Activity
OVCAR-3 [15] = experiment: Antitumor activity against human OVCAR-3 cells xenografted in athymic NCr mouse at 14 uCi, ip administered 12 days after tumor implantation as single dose measured 5 weeks after implantation; format: functional, organism-based; conditions: tested as the 125I-labelled form
In short: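 Athymic NCr-nu/nu female mice bearing ip OVCAR-3 implants; compound given ip either as one 14 μCi/mouse dose or as three escalating daily doses of 5, 10 and 15 μCi/mouse (total 30 μCi); tumor response assessed at necropsy.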

OVCAR-3 [16] = experiment: Antitumor activity against human OVCAR-3 cells xenografted in athymic NCr mouse administered 12 days after tumor implantation at a escalating dose of 5 uCi, ip of day 1, 20 uCi, ip on day 2, 15 uCi, ip on day 3 measured 5 weeks after implantation; format: functional, organism-based; conditions: tested as the 125I-labelled form

T1 sequence (P07724 whole entry): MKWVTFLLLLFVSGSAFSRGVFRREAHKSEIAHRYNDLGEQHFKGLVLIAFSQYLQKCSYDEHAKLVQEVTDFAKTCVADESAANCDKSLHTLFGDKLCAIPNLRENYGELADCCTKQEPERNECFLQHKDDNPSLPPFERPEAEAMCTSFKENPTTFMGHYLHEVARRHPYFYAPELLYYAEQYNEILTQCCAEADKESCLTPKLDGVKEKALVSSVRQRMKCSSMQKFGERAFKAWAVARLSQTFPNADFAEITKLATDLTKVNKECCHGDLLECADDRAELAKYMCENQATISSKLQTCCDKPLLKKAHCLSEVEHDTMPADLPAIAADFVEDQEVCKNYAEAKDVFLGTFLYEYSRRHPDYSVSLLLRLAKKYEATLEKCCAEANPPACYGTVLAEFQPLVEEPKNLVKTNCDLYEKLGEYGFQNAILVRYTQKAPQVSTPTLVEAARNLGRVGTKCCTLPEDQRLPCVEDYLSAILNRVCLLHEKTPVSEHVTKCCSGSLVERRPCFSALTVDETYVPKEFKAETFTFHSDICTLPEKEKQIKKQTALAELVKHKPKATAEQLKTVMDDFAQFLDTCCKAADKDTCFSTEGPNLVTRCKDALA

Row | SMILES | Activity (Albumin [1]) | Activity (Albumin [2]) | Activity (Albumin [3]) | remaining at 1 h [4] | remaining at 1 h [5] | remaining at 1 h [6] | Activity [7] | Activity [8] | Activity (Albumin [9]) | remaining at 1 h [10] | remaining at 1 h [11] | remaining at 1 h [12] | half-life [13] | metabolised at 24 h [14] | Activity (OVCAR-3 [15]) | Activity (OVCAR-3 [16])
1 | CCOC(=O)CCC(=O)O[C@H]1C[C@H](n2cc([125I])c(=O)[nH]c2=O)O[C@@H]1CO | Not Active | Not Active | Not Active | < 2% | < 2% | > 90% | Not Active | Not Active | Not Active | < 2% | < 2% | > 90% | – | – | – | –
2 | C[C@]12CCC(=O)C[C@@H]1CC[C@@H]1[C@@H]2CC[C@]2(C)[C@@H](OC(=O)CCC(=O)O[C@H]3C[C@H](n4cc([123I])c(=O)[nH]c4=O)O[C@@H]3CO)CC[C@@H]12 | – | – | – | – | – | – | – | – | – | – | – | – | 792 min | > 70% | – | –
3 | C[C@]12CCC(=O)C[C@@H]1CC[C@@H]1[C@@H]2CC[C@]2(C)[C@@H](OC(=O)CCC(=O)O[C@H]3C[C@H](n4cc(I)c(=O)[nH]c4=O)O[C@@H]3CO)CC[C@@H]12 | – | – | – | – | – | – | – | – | – | – | – | – | – | – | inactive | inactive
4 | O=c1[nH]c(=O)n([C@H]2C[C@H](O)[C@@H](COP(=O)(O)O)O2)cc1[125I] | Not Active | Not Active | Not Active | – | 30% | 30% | Not Active | Not Active | Not Active | – | 30% | 30% | – | – | – | –
